# In ChEMBL document CHEMBL3779881, “Property Focused Structure-Based Optimization of Small Molecule Inhibitors of the Protein-Protein Interaction between Menin and Mixed Lineage Leukemia (MLL)” (J Med Chem, 2016):
# Key:
# [1] = Growth inhibition of Hoxa9/Meis1 transformed mouse bone marrow cells after 7 days by MTT assay; assay type: functional; conditions: Bone marrow cell, 168 h
# [2] = biological target: Menin/Histone-lysine N-methyltransferase MLL (Homo sapiens, UniProt O00255); assay: Inhibition of menin-MLL interaction (unknown origin) after 1 hr by fluorescence polarization assay; assay type: protein assay
# [3] = Half life in CD-1 mouse liver microsomes at 1 uM after 3 to 60 mins by LC-MS/MS analysis; assay type: ADME
# [4] = test system: Bone marrow cell; assay: Selectivity index, ratio of GI50 for Hoxa9/Meis1 transformed mouse bone marrow cells to GI50 for MLL-AF9 transformed mouse bone marrow cells; assay type: functional
# [5] = Growth inhibition of MLL-AF9 transformed mouse bone marrow cells after 7 days by MTT assay; assay type: functional; conditions: Bone marrow cell, 168 h
# [6] = Efflux ratio of apparent permeability from […] side in human Caco2 cells at 10 uM after 2 hrs by LC-MS/MS analysis; assay type: ADME, cell-based; conditions: caco-2, 2 h
# [7] = test system: Mus musculus; assay: Cmax in C57BL/6 mouse plasma at 30 mg/kg, po after 8 hrs by LC-MS/MS analysis; assay type: ADME, organism-based; design: dose 30 mg/kg, route oral; conditions: in vivo
# How it was run: (§1)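 Female C57BL/6 mice dosed iv at 15 mg/kg or orally at 30 mg/kg in 25% DMSO/25% PEG-400/50% PBS (v/v). Serial 50 μL blood samples collected over 24 h (8 h in one experiment), spun to plasma; concentrations by validated LC-MS/MS in positive-ion MRM mode; parameters from noncompartmental analysis.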
# [8] = test system: Mus musculus; assay: Tmax in C57BL/6 mouse plasma at 30 mg/kg, po after 8 hrs by LC-MS/MS analysis; assay type: ADME, organism-based; conditions: in vivo; how it was run: as §1
# [9] = test system: Mus musculus; assay: Oral bioavailability in C57BL/6 mouse at 30 mg/kg after 8 hrs by LC-MS/MS analysis; assay type: ADME, organism-based; conditions: in vivo; how it was run: as §1
# [10] = test system: Mus musculus; assay: Half life in C57BL/6 mouse at 15 mg/kg, iv after 8 hrs by LC-MS/MS analysis; assay type: ADME, organism-based; conditions: in vivo; how it was run: as §1
# [11] = test system: Mus musculus; assay: Volume of distribution at steady state in C57BL/6 mouse at 15 mg/kg, iv after 8 hrs by LC-MS/MS analysis; assay type: ADME, organism-based; conditions: in vivo; how it was run: as §1
# [12] = Clearance in C57BL/6 mouse at 15 mg/kg, iv after 8 hrs by LC-MS/MS analysis; assay type: ADME, organism-based; conditions: in vivo; how it was run: as §1
# [13] = test system: Mus musculus; assay: AUC in C57BL/6 mouse at 30 mg/kg, po after 8 hrs by LC-MS/MS analysis; assay type: ADME, organism-based; design: dose 30 mg/kg, time < 8 hr, route oral; conditions: in vivo; how it was run: as §1
# [14] = test system: Mus musculus; assay: AUC in C57BL/6 mouse at 15 mg/kg, iv after 8 hrs by LC-MS/MS analysis; assay type: ADME, organism-based; design: time < 8 hr, dose 15 mg/kg, route intravenous; conditions: in vivo; how it was run: as §1
# [15] = test system: Mus musculus; assay: Half life in C57BL/6 mouse at 15 mg/kg, iv after 24 hrs by LC-MS/MS analysis; assay type: ADME, organism-based; conditions: in vivo; how it was run: as §1
# [16] = test system: Mus musculus; assay: Volume of distribution at steady state in C57BL/6 mouse at 15 mg/kg, iv after 24 hrs by LC-MS/MS analysis; assay type: ADME, organism-based; conditions: in vivo; how it was run: as §1
# [17] = test system: Mus musculus; assay: Tmax in C57BL/6 mouse plasma at 30 mg/kg, po after 24 hrs by LC-MS/MS analysis; assay type: ADME, organism-based; conditions: in vivo; how it was run: as §1
# [18] = Clearance in C57BL/6 mouse at 15 mg/kg, iv after 24 hrs by LC-MS/MS analysis; assay type: ADME, organism-based; conditions: in vivo; how it was run: as §1
# [19] = test system: Mus musculus; assay: AUC in C57BL/6 mouse at 30 mg/kg, po after 24 hrs by LC-MS/MS analysis; assay type: ADME, organism-based; design: time < 24 hr, dose 30 mg/kg, route oral; conditions: in vivo; how it was run: as §1
# [20] = test system: Mus musculus; assay: AUC in C57BL/6 mouse at 15 mg/kg, iv after 24 hrs by LC-MS/MS analysis; assay type: ADME, organism-based; design: dose 15 mg/kg, time < 24 hr, route intravenous; conditions: in vivo; how it was run: as §1
# [21] = test system: Mus musculus; assay: Oral bioavailability in C57BL/6 mouse at 30 mg/kg after 24 hrs by LC-MS/MS analysis; assay type: ADME, organism-based; conditions: in vivo; how it was run: as §1
# [22] = test system: Mus musculus; assay: Half life in C57BL/6 mouse at 30 mg/kg, po after 24 hrs by LC-MS/MS analysis; assay type: ADME, organism-based; conditions: in vivo; how it was run: as §1
# [23] = test system: Mus musculus; assay: Cmax in C57BL/6 mouse plasma at 30 mg/kg, po after 24 hrs by LC-MS/MS analysis; assay type: ADME, organism-based; design: dose 30 mg/kg, route oral; conditions: in vivo; how it was run: as §1
# [24] = biological target: T1, Menin (Homo sapiens, UniProt O00255); assay: Binding affinity to menin (unknown origin)
# T1 sequence (O00255 whole entry): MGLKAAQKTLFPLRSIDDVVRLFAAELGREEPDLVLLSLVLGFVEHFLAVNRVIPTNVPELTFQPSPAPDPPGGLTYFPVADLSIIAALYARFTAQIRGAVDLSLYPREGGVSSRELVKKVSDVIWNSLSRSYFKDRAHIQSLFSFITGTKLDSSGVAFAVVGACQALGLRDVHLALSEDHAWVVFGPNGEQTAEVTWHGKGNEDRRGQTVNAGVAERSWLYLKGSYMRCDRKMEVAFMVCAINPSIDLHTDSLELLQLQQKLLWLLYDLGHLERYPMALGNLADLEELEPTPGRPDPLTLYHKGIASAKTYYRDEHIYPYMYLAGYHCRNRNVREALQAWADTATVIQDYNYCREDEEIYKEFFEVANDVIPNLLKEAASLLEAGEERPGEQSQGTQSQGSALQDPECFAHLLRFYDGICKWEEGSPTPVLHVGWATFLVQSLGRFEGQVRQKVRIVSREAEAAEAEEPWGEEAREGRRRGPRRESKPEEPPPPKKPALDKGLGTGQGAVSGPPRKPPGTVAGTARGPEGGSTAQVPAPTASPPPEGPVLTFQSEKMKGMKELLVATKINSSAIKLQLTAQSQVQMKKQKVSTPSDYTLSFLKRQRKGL
# Menin/Histone-lysine N-methyltransferase MLL, sequence (Q03164 1-2718 partner limits assumed, one chain of several): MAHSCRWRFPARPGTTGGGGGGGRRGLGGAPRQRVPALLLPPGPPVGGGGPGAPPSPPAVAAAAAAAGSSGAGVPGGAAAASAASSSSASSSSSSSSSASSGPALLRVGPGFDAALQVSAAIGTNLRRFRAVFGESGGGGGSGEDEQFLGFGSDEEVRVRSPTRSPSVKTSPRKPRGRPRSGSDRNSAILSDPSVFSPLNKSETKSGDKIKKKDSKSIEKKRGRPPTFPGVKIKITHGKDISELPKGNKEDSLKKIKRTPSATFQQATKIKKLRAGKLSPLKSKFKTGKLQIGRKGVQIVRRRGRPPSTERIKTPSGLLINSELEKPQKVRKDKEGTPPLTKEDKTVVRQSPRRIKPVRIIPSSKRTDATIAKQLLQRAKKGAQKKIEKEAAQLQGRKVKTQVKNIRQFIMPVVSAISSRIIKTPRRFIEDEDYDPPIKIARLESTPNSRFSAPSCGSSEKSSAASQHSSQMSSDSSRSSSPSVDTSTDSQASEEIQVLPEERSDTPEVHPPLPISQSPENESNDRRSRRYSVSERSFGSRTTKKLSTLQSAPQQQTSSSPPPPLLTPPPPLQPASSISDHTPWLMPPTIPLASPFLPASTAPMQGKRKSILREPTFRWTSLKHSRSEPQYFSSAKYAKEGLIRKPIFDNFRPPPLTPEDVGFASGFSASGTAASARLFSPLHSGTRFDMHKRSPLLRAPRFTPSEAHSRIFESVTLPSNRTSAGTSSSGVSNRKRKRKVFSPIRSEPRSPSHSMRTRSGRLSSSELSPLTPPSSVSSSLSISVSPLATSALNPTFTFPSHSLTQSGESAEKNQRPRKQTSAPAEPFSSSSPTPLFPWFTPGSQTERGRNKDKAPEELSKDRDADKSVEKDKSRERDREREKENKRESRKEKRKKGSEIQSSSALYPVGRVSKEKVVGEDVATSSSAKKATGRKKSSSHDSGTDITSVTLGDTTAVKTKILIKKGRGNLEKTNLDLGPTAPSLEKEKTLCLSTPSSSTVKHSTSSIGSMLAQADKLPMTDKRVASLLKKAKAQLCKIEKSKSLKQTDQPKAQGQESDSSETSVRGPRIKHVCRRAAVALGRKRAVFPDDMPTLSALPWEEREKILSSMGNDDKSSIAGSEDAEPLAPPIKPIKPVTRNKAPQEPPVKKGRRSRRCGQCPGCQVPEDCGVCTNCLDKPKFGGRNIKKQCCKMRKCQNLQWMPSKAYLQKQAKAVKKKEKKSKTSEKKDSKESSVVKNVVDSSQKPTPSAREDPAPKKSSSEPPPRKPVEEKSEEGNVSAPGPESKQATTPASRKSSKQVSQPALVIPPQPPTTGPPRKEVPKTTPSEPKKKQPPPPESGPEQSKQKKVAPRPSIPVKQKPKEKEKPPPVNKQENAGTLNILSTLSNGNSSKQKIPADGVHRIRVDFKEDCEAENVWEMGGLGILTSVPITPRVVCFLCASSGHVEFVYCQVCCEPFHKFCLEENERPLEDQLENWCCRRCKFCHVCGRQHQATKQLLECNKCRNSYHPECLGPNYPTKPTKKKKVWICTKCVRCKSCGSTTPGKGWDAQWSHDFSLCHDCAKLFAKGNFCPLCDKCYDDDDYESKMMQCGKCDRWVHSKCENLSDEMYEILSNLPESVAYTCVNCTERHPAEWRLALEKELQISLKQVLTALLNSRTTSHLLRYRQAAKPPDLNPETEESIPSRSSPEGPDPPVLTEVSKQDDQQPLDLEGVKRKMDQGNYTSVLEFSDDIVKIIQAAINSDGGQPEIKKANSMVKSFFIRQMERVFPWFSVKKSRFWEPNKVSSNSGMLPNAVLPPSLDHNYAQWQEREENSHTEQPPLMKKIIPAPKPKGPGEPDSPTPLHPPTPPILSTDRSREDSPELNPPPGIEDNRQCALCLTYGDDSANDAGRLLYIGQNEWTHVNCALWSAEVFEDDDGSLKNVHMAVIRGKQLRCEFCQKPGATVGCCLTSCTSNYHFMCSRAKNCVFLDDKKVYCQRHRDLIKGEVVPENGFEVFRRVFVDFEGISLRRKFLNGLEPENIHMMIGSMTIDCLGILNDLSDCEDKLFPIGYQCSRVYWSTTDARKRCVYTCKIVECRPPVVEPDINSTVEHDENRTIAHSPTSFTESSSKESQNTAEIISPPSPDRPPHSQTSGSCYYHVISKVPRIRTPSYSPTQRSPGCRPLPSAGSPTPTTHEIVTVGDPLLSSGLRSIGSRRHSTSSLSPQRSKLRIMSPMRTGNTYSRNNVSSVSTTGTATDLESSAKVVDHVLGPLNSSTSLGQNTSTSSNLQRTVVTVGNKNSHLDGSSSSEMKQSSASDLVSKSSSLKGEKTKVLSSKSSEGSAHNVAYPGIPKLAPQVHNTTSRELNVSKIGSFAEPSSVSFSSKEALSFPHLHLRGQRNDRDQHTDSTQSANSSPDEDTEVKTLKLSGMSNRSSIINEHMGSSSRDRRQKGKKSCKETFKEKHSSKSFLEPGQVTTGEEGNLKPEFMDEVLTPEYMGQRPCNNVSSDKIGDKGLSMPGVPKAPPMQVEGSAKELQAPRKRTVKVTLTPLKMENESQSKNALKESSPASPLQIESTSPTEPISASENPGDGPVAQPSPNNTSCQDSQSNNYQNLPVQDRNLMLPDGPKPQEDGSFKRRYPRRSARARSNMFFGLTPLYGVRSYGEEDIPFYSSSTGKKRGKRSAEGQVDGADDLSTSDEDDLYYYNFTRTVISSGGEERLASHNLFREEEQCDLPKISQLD
# Menin/Histone-lysine N-methyltransferase MLL, sequence (Q03164 2719-3969 partner limits assumed, one chain of several): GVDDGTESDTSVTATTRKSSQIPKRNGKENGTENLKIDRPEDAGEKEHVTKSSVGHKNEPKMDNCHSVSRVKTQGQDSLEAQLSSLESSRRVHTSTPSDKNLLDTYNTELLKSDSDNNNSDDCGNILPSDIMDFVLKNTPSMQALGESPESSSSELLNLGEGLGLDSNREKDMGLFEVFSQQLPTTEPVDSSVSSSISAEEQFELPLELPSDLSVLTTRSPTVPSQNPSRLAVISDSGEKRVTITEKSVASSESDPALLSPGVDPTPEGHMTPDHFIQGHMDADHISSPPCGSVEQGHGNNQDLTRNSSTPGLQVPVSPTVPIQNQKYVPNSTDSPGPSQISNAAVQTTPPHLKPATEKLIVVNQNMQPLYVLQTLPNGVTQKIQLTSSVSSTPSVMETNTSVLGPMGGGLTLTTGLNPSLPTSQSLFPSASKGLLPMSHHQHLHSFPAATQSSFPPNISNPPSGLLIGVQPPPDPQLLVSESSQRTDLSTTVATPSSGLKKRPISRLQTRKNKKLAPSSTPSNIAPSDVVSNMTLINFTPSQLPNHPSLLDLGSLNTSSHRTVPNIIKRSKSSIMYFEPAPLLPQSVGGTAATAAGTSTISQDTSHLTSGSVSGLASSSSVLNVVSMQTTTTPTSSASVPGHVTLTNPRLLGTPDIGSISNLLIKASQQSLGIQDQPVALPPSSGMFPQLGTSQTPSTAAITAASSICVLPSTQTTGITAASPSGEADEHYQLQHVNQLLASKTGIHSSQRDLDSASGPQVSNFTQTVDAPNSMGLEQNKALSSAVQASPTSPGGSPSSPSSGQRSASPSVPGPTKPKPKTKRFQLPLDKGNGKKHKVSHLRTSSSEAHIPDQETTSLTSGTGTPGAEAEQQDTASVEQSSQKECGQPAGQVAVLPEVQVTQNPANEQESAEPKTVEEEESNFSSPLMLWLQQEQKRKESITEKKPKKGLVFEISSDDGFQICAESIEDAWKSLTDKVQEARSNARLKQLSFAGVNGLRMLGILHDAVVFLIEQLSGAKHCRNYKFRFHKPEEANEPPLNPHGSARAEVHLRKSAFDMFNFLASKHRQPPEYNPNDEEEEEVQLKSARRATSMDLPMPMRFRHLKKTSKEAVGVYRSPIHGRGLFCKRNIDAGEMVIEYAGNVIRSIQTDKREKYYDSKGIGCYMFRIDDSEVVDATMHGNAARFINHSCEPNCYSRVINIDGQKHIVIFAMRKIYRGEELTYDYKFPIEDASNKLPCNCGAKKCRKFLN
SMILES,GI50 [1] [µM],IC50 [2] [nM],t1/2 [3] [min],RatioGI50 [4],GI50 [5] [nM],t1/2 [15] [h],Vdss [16] [mL/kg],Tmax [17] [h],clearance [18] [mL/min/kg],AUC [19] [ng·h/mL],AUC [20] [ng·h/mL],F [21] [%],t1/2 [22] [h],Cmax [23] [ng/mL],other results
N#Cc1cc2cc(CN3CCC(Nc4ncnc5sc(CC(F)(F)F)cc45)CC3)ccc2n1CC(N)=O,25,25,54,32,780,–,–,–,–,–,–,–,–,–,Ratio [6]: > 90
COc1cc2c(cc(C#N)n2Cc2cn[nH]c2)c(C)c1CN1CCC(Nc2ncnc3sc(CC(F)(F)F)cc23)CC1,4.2,12,55,23,180,–,–,–,–,–,–,–,–,–,Cmax [7]: 101 ng/mL; Tmax [8]: 2 h; F [9]: 1%; t1/2 [10]: 1.4 h; Vdss [11]: 1837 mL/kg; clearance [12]: 15 mL/min/kg; AUC [13]: 383 ng·h/mL; AUC [14]: 16235 ng·h/mL
Cc1c(CN2CCC(Nc3ncnc4sc(CC(F)(F)F)cc34)CC2)c(O)cc2[nH]c(C#N)cc12,12,27,56,55,220,1.7,4454,2,44.1,3846,5666,34,4,649,–
COc1cc2[nH]c(C#N)cc2c(C)c1CN1CCC(Nc2ncnc3sc(CC(F)(F)F)cc23)CC1,11,40,39,110,100,1.8,3698,0.5,26.6,8717,9397,46,2,2113,–
COc1cc2c(cc(C#N)n2Cc2c[nH]nn2)c(C)c1CN1CCC(Nc2ncnc3sc(CC(F)(F)F)cc23)CC1,9,16,32,22,410,–,–,–,–,–,–,–,–,–,–
COc1cc2c(cc(C#N)n2CCO)c(C)c1CN1CCC(Nc2ncnc3sc(CC(F)(F)F)cc23)CC1,15,16,7.8,69,360,–,–,–,–,–,–,–,–,–,–
Cc1c(CN2CCC(Nc3ncnc4sc(CC(F)(F)F)cc34)CC2)c(O)cc2c1cc(C#N)n2CCO,10,27,11,25,400,–,–,–,–,–,–,–,–,–,–
N#Cc1cc2cc(CN3CCC(Nc4ncnc5sc(CC(F)(F)F)cc45)CC3)ccc2[nH]1,3,31,6.8,5.5,550,3.1,6516,1,38.1,7509,6576,57,3.1,1516,Kd [24]: 23.6 nM
